Test results: ChEMBL document CHEMBL3045126, “Antifungal activities of major tea leaf volatile constituents toward Colletorichum camelliae Massea” (2006)
In brackets after ≈: the same amount, converted by molar mass.

What was measured:
Assay type in all cases: functional
[1] = test system: Colletotrichum camelliae; assay: Antifungal activity against Colletotrichum camelliae assessed as inhibition of mycelial growth at 1000 ug/mL measured after 5 days of cultivation; settings: 120 h, read-out: GI
Outline: (§1)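 Volatile constituents emulsified with emulsifier 0203-B (0.01% in medium) and mixed into PDA at 100, 500, 1000, 1500 or 2000 µg/mL in 9 cm plates. A 4 mm mycelial disk cut from a 4-day-old culture was placed centrally. Incubation was 5 days at 25 °C. Colony diameter was the mean of two readings. Inhibition = (C−T)×100/C against untreated and emulsifier controls. Three replicates.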

[2] = test system: Colletotrichum camelliae; assay: Antifungal activity against Colletotrichum camelliae assessed as inhibition of mycelial growth measured after 5 days of cultivation; settings: 120 h; outline: as §1
[3] = test system: Colletotrichum camelliae; assay: Antifungal activity against Colletotrichum camelliae assessed as inhibition of mycelial growth at 2000 ug/mL measured after 5 days of cultivation; settings: 120 h, read-out: GI; outline: as §1
[4] = test system: Colletotrichum camelliae; assay: Antifungal activity against Colletotrichum camelliae assessed as inhibition of mycelial growth at 100 ug/mL measured after 5 days of cultivation; settings: 120 h, read-out: GI; outline: as §1
[5] = test system: Colletotrichum camelliae; assay: Antifungal activity against Colletotrichum camelliae assessed as inhibition of mycelial growth at 1500 ug/mL measured after 5 days of cultivation; settings: 120 h, read-out: GI; outline: as §1
[6] = test system: Colletotrichum camelliae; assay: Antifungal activity against Colletotrichum camelliae assessed as inhibition of mycelial growth at 500 ug/mL measured after 5 days of cultivation; settings: 120 h, read-out: GI; outline: as §1

MIC [2] [µg/mL] | SMILES | inhibition of growth at 1000 µg/mL [1] [%] | inhibition of growth at 2000 µg/mL [3] [%] | inhibition of growth at 100 µg/mL [4] [%] | inhibition of growth at 1500 µg/mL [5] [%] | inhibition of growth at 500 µg/mL [6] [%]
2040 (≈ 16.7 mM) | OCCc1ccccc1 [PHENYLETHYL ALCOHOL] | 70.4 | 92.6 | 51.9 | 85.2 | 46.3
> 2380 | C=C[C@]1(C)CC[C@@H](C(C)(C)O)O1 [(E)-LINALOOL OXIDE] | 44.4 | 57.4 | 37 | 48.1 | 40.7
1770 (≈ 11.6 mM) | COC(=O)c1ccccc1O [METHYL SALICYLATE] | 55.6 | 100 | 42.6 | 100 | 50
> 2120 | CC/C=C\CCO [CIS-3-HEXENOL] | 61.1 | 79.6 | 42.6 | 74.1 | 44.4
2600 (≈ 24 mM) | OCc1ccccc1 [BENZYL ALCOHOL] | 61.1 | 83.3 | 44.4 | 68.5 | 46.3
1380 (≈ 8.92 mM) | C=CC(C)(O)CCC=C(C)C (stereo not drawn) [LINALOOL] | 50 | 100 | 37 | 100 | 46.3
440 (≈ 2.85 mM) | CC(C)=CCC/C(C)=C/CO [GERANIOL] | 100 | 100 | 58.1 | 100 | 100
> 2380 | C=C[C@]1(C)CC[C@H](C(C)(C)O)O1 [CIS-FURANOID] | 44.4 | 57.4 | 37 | 48.1 | 40.7
